Measured values published in ChEMBL document CHEMBL4689842, “EUbOPEN Chemogenomics Library wave 1” (2021).

System: U2OS
Experiment: Multiplex assay against U2OS
Format: toxicity, cell-based
Conditions: human
In short: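 Four dyes were applied at seeding to live cells: Hoechst33342, BioTracker Green Microtubule Cytoskeleton Dye, MitoTracker Red and Annexin V Alexa Fluor 680. Imaging after compound addition used a CQ1 microscope at 37°C and 5% CO2. CellPathfinder machine-learning gating then sorted cells into Hoechst high-intensity objects or normal cells, normal cells into healthy, pyknosed or fragmented nuclei, and pyknosed cells into mitotic or apoptotic, with tubulin, mitochondrial-mass and membrane-permeability phenotypes given as per cents of healthy-nucleus cells.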

[1] = 12 h, 1 µM, compound concentration 1 uM, replicate 1
[2] = 12 h, 1 µM, compound concentration 1 uM, replicate 2
[3] = 12 h, 10 µM, compound concentration 10 uM, replicate 1
[4] = 12 h, 10 µM, compound concentration 10 uM, replicate 2
[5] = 24 h, 1 µM, compound concentration 1 uM, replicate 1
[6] = 24 h, 1 µM, compound concentration 1 uM, replicate 2
[7] = 24 h, 10 µM, compound concentration 10 uM, replicate 1
[8] = 24 h, 10 µM, compound concentration 10 uM, replicate 2
[9] = 48 h, 1 µM, compound concentration 1 uM, replicate 1
[10] = 48 h, 1 µM, compound concentration 1 uM, replicate 2
[11] = 48 h, 10 µM, compound concentration 10 uM, replicate 1
[12] = 48 h, 10 µM, compound concentration 10 uM, replicate 2

## N#Cc1cccc(C(=O)Nc2cc(-c3ccccc3)nn2-c2ccccc2)c1
[1]
  Population Apoptotic (%): 33%
  Population Fragmented Nuclei (%): 14%
  Population Healthy Nuclei (%): 73%
  Population Hoechst High Intensity Objects (%): 9%
  Population Membrane Permeable-Phenotype (%): 2%
  Population Mitotic Cells (%): 66%
  Population Normal (%): 90%
  Population Pyknosed Nuclei (%): 12%
  Population Tubulin-Different-Phenotype (%): 13%
  Total Cell Count: 109
[2]
  Population Apoptotic (%): 16%
  Population Fragmented Nuclei (%): 5%
  Population Healthy Nuclei (%): 84%
  Population Hoechst High Intensity Objects (%): 3%
  Population Membrane Permeable-Phenotype (%): 6%
  Population Mitochondria Different-Phenotype (%): 8%
  Population Mitotic Cells (%): 83%
  Population Normal (%): 96%
  Population Pyknosed Nuclei (%): 10%
  Population Tubulin-Different-Phenotype (%): 16%
  Total Cell Count: 59
[3]
  Population Apoptotic (%): 50%
  Population Fragmented Nuclei (%): 14%
  Population Healthy Nuclei (%): 69%
  Population Hoechst High Intensity Objects (%): 6%
  Population Membrane Permeable-Phenotype (%): 22%
  Population Mitochondria Different-Phenotype (%): 86%
  Population Mitotic Cells (%): 50%
  Population Normal (%): 93%
  Population Pyknosed Nuclei (%): 15%
  Population Tubulin-Different-Phenotype (%): 100%
  Total Cell Count: 121
[4]
  Population Apoptotic (%): 45%
  Population Fragmented Nuclei (%): 9%
  Population Healthy Nuclei (%): 60%
  Population Hoechst High Intensity Objects (%): 9%
  Population Membrane Permeable-Phenotype (%): 15%
  Population Mitochondria Different-Phenotype (%): 84%
  Population Mitotic Cells (%): 55%
  Population Normal (%): 90%
  Population Pyknosed Nuclei (%): 30%
  Population Tubulin-Different-Phenotype (%): 97%
  Total Cell Count: 72
[5]
  Population Apoptotic (%): 23%
  Population Fragmented Nuclei (%): 13%
  Population Healthy Nuclei (%): 76%
  Population Hoechst High Intensity Objects (%): 11%
  Population Mitochondria Different-Phenotype (%): 5%
  Population Mitotic Cells (%): 76%
  Population Normal (%): 88%
  Population Tubulin-Different-Phenotype (%): 3%
  Total Cell Count: 137
[6]
  Population Apoptotic (%): 14%
  Population Fragmented Nuclei (%): 3%
  Population Healthy Nuclei (%): 86%
  Population Hoechst High Intensity Objects (%): 4%
  Population Membrane Permeable-Phenotype (%): 1%
  Population Mitochondria Different-Phenotype (%): 8%
  Population Mitotic Cells (%): 85%
  Population Normal (%): 95%
  Population Pyknosed Nuclei (%): 10%
  Population Tubulin-Different-Phenotype (%): 7%
  Total Cell Count: 68
[7]
  Population Apoptotic (%): 35%
  Population Fragmented Nuclei (%): 19%
  Population Healthy Nuclei (%): 55%
  Population Hoechst High Intensity Objects (%): 8%
  Population Membrane Permeable-Phenotype (%): 33%
  Population Mitochondria Different-Phenotype (%): 78%
  Population Mitotic Cells (%): 64%
  Population Normal (%): 91%
  Population Pyknosed Nuclei (%): 25%
  Population Tubulin-Different-Phenotype (%): 98%
  Total Cell Count: 119
[8]
  Population Apoptotic (%): 42%
  Population Fragmented Nuclei (%): 9%
  Population Healthy Nuclei (%): 67%
  Population Hoechst High Intensity Objects (%): 6%
  Population Membrane Permeable-Phenotype (%): 30%
  Population Mitochondria Different-Phenotype (%): 71%
  Population Mitotic Cells (%): 57%
  Population Normal (%): 93%
  Population Pyknosed Nuclei (%): 22%
  Population Tubulin-Different-Phenotype (%): 95%
  Total Cell Count: 66
[9]
  Population Apoptotic (%): 38%
  Population Fragmented Nuclei (%): 10%
  Population Healthy Nuclei (%): 82%
  Population Hoechst High Intensity Objects (%): 5%
  Population Membrane Permeable-Phenotype (%): 2%
  Population Mitochondria Different-Phenotype (%): 2%
  Population Mitotic Cells (%): 61%
  Population Normal (%): 94%
  Population Pyknosed Nuclei (%): 7%
  Population Tubulin-Different-Phenotype (%): 4%
  Total Cell Count: 190
[10]
  Population Apoptotic (%): 20%
  Population Fragmented Nuclei (%): 3%
  Population Healthy Nuclei (%): 86%
  Population Hoechst High Intensity Objects (%): 4%
  Population Membrane Permeable-Phenotype (%): 4%
  Population Mitochondria Different-Phenotype (%): 13%
  Population Mitotic Cells (%): 80%
  Population Normal (%): 95%
  Population Pyknosed Nuclei (%): 10%
  Population Tubulin-Different-Phenotype (%): 9%
  Total Cell Count: 98
[11]
  Population Apoptotic (%): 59%
  Population Fragmented Nuclei (%): 17%
  Population Healthy Nuclei (%): 58%
  Population Hoechst High Intensity Objects (%): 10%
  Population Membrane Permeable-Phenotype (%): 32%
  Population Mitochondria Different-Phenotype (%): 67%
  Population Mitotic Cells (%): 40%
  Population Normal (%): 89%
  Population Pyknosed Nuclei (%): 24%
  Population Tubulin-Different-Phenotype (%): 100%
  Total Cell Count: 123
[12]
  Population Apoptotic (%): 55%
  Population Fragmented Nuclei (%): 13%
  Population Healthy Nuclei (%): 60%
  Population Hoechst High Intensity Objects (%): 11%
  Population Membrane Permeable-Phenotype (%): 52%
  Population Mitochondria Different-Phenotype (%): 42%
  Population Mitotic Cells (%): 44%
  Population Normal (%): 88%
  Population Pyknosed Nuclei (%): 26%
  Population Tubulin-Different-Phenotype (%): 97%
  Total Cell Count: 78
